Results as given in ChEMBL document CHEMBL1629469, “Pharmacophore model for pentamidine analogs active against Plasmodium falciparum” (Eur J Med Chem, 2010).

Assays:
[1] = tested on: Plasmodium falciparum; test: Antimalarial activity against chloroquine and pyrimethamine -resistant Plasmodium falciparum K1 after 48 hrs by [3H]hypoxanthine incorporation assay; format: functional, organism-based
Procedure, shortened: (§1)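 Asexual erythrocytic parasites in human red cells (1.25% hematocrit, 0.3% parasitemia) exposed to serial drug dilutions in RPMI 1640 with Hepes, AlbuMAX II, bicarbonate and neomycin. Incubation at 37 C under 93% N2/4% CO2/3% O2; [3H]hypoxanthine added after 48 h, then 24 h more. Incorporation counted by scintillation. IC50 taken from sigmoidal curves; four independent runs, each in duplicate; DMSO below 1%.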

[2] = tested on: Plasmodium falciparum; test: Antimalarial activity against drug -sensitive Plasmodium falciparum NF54 after 48 hrs by [3H]hypoxanthine incorporation assay; format: functional, organism-based; procedure, shortened: as §1

| Compound | IC50 [1] [nM] | IC50 [2] [nM] |
| --- | --- | --- |
| COc1cc(C2=NCCN2)ccc1OCCCCCOc1ccc(C2=NCCN2)cc1OC | 24 | 112 |
| CCOC(=O)c1cc(C(=N)NC(C)C)ccc1OCCCCCOc1ccc(C(=N)NC(C)C)cc1C(=O)OCC | 14.5 | 28.2 |
| N=C(N)c1ccc(OCCCCCOc2ccc(C(=N)N)c(O)c2)cc1O | 631 | 407 |
| Fc1cc(OCCCCCOc2ccc(C3=NCCN3)c(F)c2)ccc1C1=NCCN1 | 8.51 | 50.1 |
| CCOC(=O)c1cc(C(=N)N)ccc1OCCCCCOc1ccc(C(=N)N)cc1C(=O)OCC | 26.3 | 97.7 |
| CCOC(=O)c1cc(C2=NCCN2)ccc1OCCCCCOc1ccc(C2=NCCN2)cc1C(=O)OCC | 33.1 | 234 |
| CCOC(=O)c1cc(C(=N)N)ccc1OCCCCCOc1ccc(C(=N)N)cc1C(N)=O | 17 | 120 |
| N=C(N)c1ccc(OCCCCCOc2ccc(C(=N)N)cc2C(N)=O)c(C(N)=O)c1 | 47.9 | 302 |
| CC(=N)Nc1ccc(OCCCCCOc2ccc(NC(C)=N)cc2)cc1 | 57.5 | 468 |
| N/N=C(\N)c1ccc(OCCCCCOc2ccc(/C(N)=N/N)cc2)cc1 | 562 | 282 |
| CC(C)NC(=N)c1ccc(OCCCCCOc2ccc(C(=N)NC(C)C)c(O)c2)cc1O | 741 | 955 |
| Oc1cc(OCCCCCOc2ccc(C3=NCCN3)c(O)c2)ccc1C1=NCCN1 | 123 | 58.9 |
| CC(C)NC(=N)c1ccc(OCCCCCOc2ccc(C(=N)NC(C)C)c(F)c2)cc1F | 646 | 191 |
| CNC(=N)c1ccc(OCCCCCOc2ccc(C(=N)NC)cc2)cc1 | 5.01 | 26.9 |
| N=C(N)c1ccc(OCCCCCOc2ccc(C(=N)N)c(F)c2)cc1F | 18.2 | 81.3 |
| CN1CCN=C1c1ccc(OCCCCCOc2ccc(C3=NCCN3C)cc2)cc1 | 501 | 204 |
| N=C(N)c1ccc(SCCCCCSc2ccc(C(=N)N)cc2)cc1 | 23.4 | 34.7 |
| N=C(Nc1ccc(OCCCCCOc2ccc(NC(=N)c3ccccc3)cc2)cc1)c1ccccc1 | 245 | 34.7 |
| N=C(N)c1ccc(OCCCCCOc2ccc(C(=N)N)cc2Cl)c(Cl)c1 | 32.4 | 105 |
| N=C(N)c1ccc(OCCCCCOc2ccc(C(=N)N)cc2Br)c(Br)c1 | 18.2 | 52.5 |
| c1cc(C2=NCCN2)ccc1OCCCCCOc1ccc(C2=NCCN2)cc1 | 3.39 | 34.7 |
| N=C(N)c1ccc(OCCCCCOc2ccc(C(=N)N)cc2)cc1 [PENTAMIDINE] | 12.3 | 56.2 |
